Shown are actives, neighbours in structure and some others; about 27% of the full set was active somewhere.
Cav32 inh = Cav3.2 calcium influx blockers – cell-based, Fluo-4 calcium fluorescence, FDSS, MLSMR library, primary screen; Voltage-dependent T-type calcium channel subunit alpha-1H (Homo sapiens), O95180; Cav3.2-expressing cells; stronger effect = lower value; B-score at 10 µM; hit rate 4% among 100,000; AID 449739, 2010;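 active means single-dose well whose peak fluorescence ratio is a statistical outlier from its plate by either plate-standardised score or position-corrected B-score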
CYP2C19 activ = human CYP2C19 activators, primary screen, biochemical, luminescence; Cytochrome P450 2C19 (Homo sapiens), P33261; recombinant CYP2C19, luciferin-H EGE luminescence; stronger effect = higher value; 0 = fully inhibited enzyme, 1 = untreated enzyme; activation factor at 5 µM; 96,000 tested, under 10 active;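 active means activation factor of at least 2 at 5 µM in the primary screen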;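 further: 0 = wells with 2.5 mM tranylcypromine and 1 = vehicle-only wells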
CYP2C19 inhib = blockers of cytochrome P450 2C19 activity – biochemical, luminescence, ADME assay, primary screen; CYP2C19 Supersomes, luciferin-H EGE luminescence, 30 min; P33261; hit rate 21% among 96,000; inhibition, % at 5 µM;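 active means CYP2C19 inhibition above a set limit at 5 µM in the primary screen, cut at about 50% in these data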;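 further: plate controls were negative control wells for no effect and 2.5 mM tranylcypromine positive control for full effect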
CYP2C9 inh = blockers of cytochrome P450 2C9 activity – biochemical, luminescence, ADME assay, primary screen | P11712 | CYP2C9 Supersomes, luciferin-H conversion | inhibition, % at 5 µM | hit rate 20% among 96,000 | AID 777, 2007;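 active means blocking of liver enzyme CYP2C9 beyond about 50% at 5 µM, limit read from the data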
Target sequence (P11712 whole entry, looked up): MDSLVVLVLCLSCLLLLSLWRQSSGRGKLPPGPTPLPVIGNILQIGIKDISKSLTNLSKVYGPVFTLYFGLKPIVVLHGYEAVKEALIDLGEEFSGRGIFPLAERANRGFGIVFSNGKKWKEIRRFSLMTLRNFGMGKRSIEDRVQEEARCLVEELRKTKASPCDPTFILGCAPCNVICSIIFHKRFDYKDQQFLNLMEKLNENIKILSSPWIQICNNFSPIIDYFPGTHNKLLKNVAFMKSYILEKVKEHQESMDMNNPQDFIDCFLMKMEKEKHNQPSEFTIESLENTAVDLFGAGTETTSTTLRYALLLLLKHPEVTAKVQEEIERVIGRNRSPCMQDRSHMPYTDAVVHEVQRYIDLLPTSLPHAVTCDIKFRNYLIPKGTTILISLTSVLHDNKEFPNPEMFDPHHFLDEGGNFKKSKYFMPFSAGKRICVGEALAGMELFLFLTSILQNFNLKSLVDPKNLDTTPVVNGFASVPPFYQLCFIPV
CYP2C9 activ = human CYP2C9 activators, primary screen, biochemical, luminescence | Cytochrome P450 2C9 (Homo sapiens), P11712 | AID 1024, 2008 | activation factor at 5 µM | hit rate 1.4% among 96,000 | recombinant CYP2C9, luciferin-H conversion; stronger effect = higher value; factor 1 = untreated enzyme, 0 = blocked;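 active means activation factor of 2 or more for CYP2C9 at a 5 µM dose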;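 further: 0 = sulfaphenazole-blocked wells and 1 = vehicle-only wells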
HIV Rev-RRE inh = HIV-1 Rev-RRE binding inhibitors, primary screen, biochemical, FRET, protein-RNA interaction | P05866 | Rev peptide-RRE RNA binding | inhibition, % at 8 µM | hit rate 0.79% among 97,000 | AID 704, 2007;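 active means inhibition above the screen-wide mean plus 3 SD, cut at about 35% in these data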;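 further: 0% = median DMSO wells and 100% = median Neomycin B control wells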
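Test system: Cy5-tagged RRE RNA duplex with fluorescein-tagged Rev peptide; Probe or stimulus: labelled Rev peptide; Schedule: 5 min preincubation and 15 min binding, 25 °C; Signal: FRET fluorescence readout; Evaluation: % inhibition from 671/540 nm acceptor-to-donor ratio, scaled between controls; Control set: DMSO and neomycin B.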
Numbers without * were called inactive; [ ] = another dose, or the depositor's remark.

What do the screens show for `Cc1cc(NC(=O)CN2CCOCC2)n(-c2nc3ccccc3s2)n1`?
Cav32 inh: -1.14; CYP2C19 activ: 0.9; CYP2C19 inhib: 8.5; CYP2C9 inh: 39.6; CYP2C9 activ: 0.6; HIV Rev-RRE inh: 10.6

Results for CCOC(=O)CNC(=O)c1cc(-c2ccc3c(c2)OCCO3)oc1C ?
Cav32 inh: 0.948; CYP2C19 activ: 0.9; CYP2C19 inhib: 6.8; CYP2C9 inh: -2.0; CYP2C9 activ: 1; HIV Rev-RRE inh: 9.6

What do the screens show for `COc1ccc(C(=O)/C=C/c2ccc(O)cc2)cc1`?
Cav32 inh: 1.05

Results for COC(=O)c1nonc1NCn1nnc2ccccc21 ?
Cav32 inh: 1.37; CYP2C19 activ: 0.7; CYP2C19 inhib: 28.0; CYP2C9 inh: -8.8; CYP2C9 activ: 1.1; HIV Rev-RRE inh: 0.2

What do the screens show for `COc1ccccc1N1CCN(S(=O)(=O)/C=C/c2ccccc2)CC1`?
Cav32 inh: -2.7; CYP2C19 activ: 0; CYP2C19 inhib: 99.6*; CYP2C9 inh: 65.8*; CYP2C9 activ: 0.3; HIV Rev-RRE inh: 3.1

How did CN1CCN(C(=O)c2ccc(-n3cccc3)cc2)CC1 do in these assays?
CYP2C19 activ: 1; CYP2C19 inhib: -0.3; CYP2C9 inh: 42.5; CYP2C9 activ: 0.6; HIV Rev-RRE inh: 4.8

How did COC(=O)[C@@H](NC(=O)N1CCN(c2cccc(C(F)(F)F)c2)CC1)C(C)C do in these assays?
Cav32 inh: -2.68; CYP2C19 activ: 0.5; CYP2C19 inhib: 53.1*; CYP2C9 inh: -57.5; CYP2C9 activ: 1.6; HIV Rev-RRE inh: -1.0

How did COC(=O)C1=C(C)N2C(=O)CSC2=NC1c1ccc2c(c1)OCO2 (stereo not given) do in these assays?
CYP2C19 activ: 0.4; CYP2C19 inhib: 64.7*; CYP2C9 inh: 50.2*; CYP2C9 activ: 0.5

What do the screens show for `CCN(c1cccc(C)c1)c1nc2ccsc2c(=O)s1`?
Cav32 inh: -0.742; CYP2C19 activ: 0.3; CYP2C19 inhib: 65.4*; CYP2C9 inh: 86.7*; CYP2C9 activ: 0.1; HIV Rev-RRE inh: 17.4

What do the screens show for `Clc1ccc(Cn2c(-c3cccnc3Cl)nc3ccccc32)c(Cl)c1`?
Cav32 inh: -3.04; CYP2C19 activ: 0.4; CYP2C19 inhib: 60.3*; CYP2C9 inh: 58.0*; CYP2C9 activ: 0.4; HIV Rev-RRE inh: 12.6

What do the screens show for `CC(C)(C)SCCNC(=O)CN1C(=O)c2ccccc2S1(=O)=O`?
Cav32 inh: 1.79; CYP2C19 activ: 1; CYP2C19 inhib: 3.9; CYP2C9 inh: 13.9; CYP2C9 activ: 0.9; HIV Rev-RRE inh: 2.9

Results for c1ccc(CN2CCN(c3ncnc4c3[nH]c3ccccc34)CC2)cc1 ?
Cav32 inh: -3.26; CYP2C19 activ: 0.5; CYP2C19 inhib: 54.2*; CYP2C9 inh: 54.7*; CYP2C9 activ: 0.5; HIV Rev-RRE inh: 10.3

What do the screens show for `COc1cc(/C=N/N(C)c2ccccc2)ccc1O`?
Cav32 inh: -0.0383; CYP2C19 activ: 0.2; CYP2C19 inhib: 82.2*; CYP2C9 inh: 74.3*; CYP2C9 activ: 0.3; HIV Rev-RRE inh: 1.8

How did COc1ccc2c(c1)[nH]c1c(=O)n(CCc3cnc[nH]3)cnc12 do in these assays?
Cav32 inh: -0.0803; CYP2C19 activ: 0.2; CYP2C19 inhib: 84.9*; CYP2C9 inh: 96.2*; CYP2C9 activ: 0; HIV Rev-RRE inh: 6.0

How did COCC(C)NC(=O)c1noc2c1CCc1cc(OC)ccc1-2 (stereo not given) do in these assays?
Cav32 inh: 1.78; CYP2C19 activ: 1; CYP2C19 inhib: 1.6; CYP2C9 inh: -36.1; CYP2C9 activ: 1.4

Results for CCc1ccc(NC(=O)CSC2=C(C#N)C(c3ccco3)C3=C(CCCC3=O)N2)cc1 (stereo not given) ?
Cav32 inh: -3.31; CYP2C19 activ: 0.7; CYP2C19 inhib: 32.8; CYP2C9 inh: 19.3; CYP2C9 activ: 0.8; HIV Rev-RRE inh: 17.1

How did COc1ccc(-c2nc(C#N)c(N3CCCCCC3)o2)cc1 do in these assays?
Cav32 inh: -1.37; CYP2C19 activ: 0.9; CYP2C19 inhib: 10.3; CYP2C9 inh: 50.2*; CYP2C9 activ: 0.5; HIV Rev-RRE inh: 12.9

Bioassay records (PubChem BioAssay)
